# Calls of active or inactive are those of the source. The calls are words filed in the database; no cut-off is given here.
# Assays:
# [1] = Metabolic stability in human serum assessed as full length product remaining after 10 mins by HPLC; format: ADME, cell-free; conditions: read-out: Stability
# How it was run: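 About 0.5 A260 units compound in 1% human serum in PBS, 37 °C; aliquot taken at 10 min, analysed by anion-exchange HPLC for percent intact full-length product.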
# [2] = target: T1, Toll-like receptor 8 (Homo sapiens) (UniProt Q9NR97); test: Activation of human TLR8 expressed in HEK293XL assessed as fold induction of NF-kappaB activity at 50 ug/ml after 18 hrs by reporter gene assay relative to control
# T1 sequence (whole entry): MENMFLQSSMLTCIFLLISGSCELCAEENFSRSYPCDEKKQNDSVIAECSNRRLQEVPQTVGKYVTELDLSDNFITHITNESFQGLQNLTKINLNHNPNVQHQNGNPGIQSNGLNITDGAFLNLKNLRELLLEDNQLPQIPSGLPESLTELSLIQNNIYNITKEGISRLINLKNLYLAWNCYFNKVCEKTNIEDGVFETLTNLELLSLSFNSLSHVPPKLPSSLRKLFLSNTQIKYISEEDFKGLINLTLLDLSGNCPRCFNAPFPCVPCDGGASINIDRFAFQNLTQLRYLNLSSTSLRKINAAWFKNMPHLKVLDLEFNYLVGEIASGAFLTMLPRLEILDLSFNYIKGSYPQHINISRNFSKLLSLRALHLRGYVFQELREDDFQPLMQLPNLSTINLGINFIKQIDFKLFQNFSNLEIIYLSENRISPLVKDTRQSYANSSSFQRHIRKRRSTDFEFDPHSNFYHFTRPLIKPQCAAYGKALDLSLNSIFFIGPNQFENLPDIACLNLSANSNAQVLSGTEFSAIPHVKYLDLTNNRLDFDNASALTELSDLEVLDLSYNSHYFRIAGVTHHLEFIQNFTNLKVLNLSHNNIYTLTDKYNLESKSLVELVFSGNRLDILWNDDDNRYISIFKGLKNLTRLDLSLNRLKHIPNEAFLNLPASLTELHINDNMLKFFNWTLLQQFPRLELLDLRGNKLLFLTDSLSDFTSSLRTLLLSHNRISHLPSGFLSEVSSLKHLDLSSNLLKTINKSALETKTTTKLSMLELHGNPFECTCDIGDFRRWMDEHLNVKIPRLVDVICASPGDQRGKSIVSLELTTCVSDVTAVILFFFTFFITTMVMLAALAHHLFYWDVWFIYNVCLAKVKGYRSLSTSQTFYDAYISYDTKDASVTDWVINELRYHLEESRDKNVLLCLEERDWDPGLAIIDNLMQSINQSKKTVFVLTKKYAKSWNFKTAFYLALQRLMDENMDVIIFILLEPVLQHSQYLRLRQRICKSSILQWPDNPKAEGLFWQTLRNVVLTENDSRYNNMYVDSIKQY
# How it was run: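 HEK293 cells stably expressing human TLR7 or TLR8, transiently transfected with SEAP reporter plasmid; medium replaced, SIMRA compounds added, 18 h incubation. Supernatant SEAP measured by QuantiBlue; expressed as fold increase in NF-κB activity over PBS control. Tabulated data at 50 μg/mL, representative of three independent experiments.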
# [3] = target: Toll-like receptor 3 (Homo sapiens) (UniProt O15455); test: Activation of human TLR3 expressed in HEK293 assessed as induction of NF-kappaB activity reporter gene assay; format: cell-based
# Sequence of Toll-like receptor 3 (Homo sapiens) (O15455 whole entry): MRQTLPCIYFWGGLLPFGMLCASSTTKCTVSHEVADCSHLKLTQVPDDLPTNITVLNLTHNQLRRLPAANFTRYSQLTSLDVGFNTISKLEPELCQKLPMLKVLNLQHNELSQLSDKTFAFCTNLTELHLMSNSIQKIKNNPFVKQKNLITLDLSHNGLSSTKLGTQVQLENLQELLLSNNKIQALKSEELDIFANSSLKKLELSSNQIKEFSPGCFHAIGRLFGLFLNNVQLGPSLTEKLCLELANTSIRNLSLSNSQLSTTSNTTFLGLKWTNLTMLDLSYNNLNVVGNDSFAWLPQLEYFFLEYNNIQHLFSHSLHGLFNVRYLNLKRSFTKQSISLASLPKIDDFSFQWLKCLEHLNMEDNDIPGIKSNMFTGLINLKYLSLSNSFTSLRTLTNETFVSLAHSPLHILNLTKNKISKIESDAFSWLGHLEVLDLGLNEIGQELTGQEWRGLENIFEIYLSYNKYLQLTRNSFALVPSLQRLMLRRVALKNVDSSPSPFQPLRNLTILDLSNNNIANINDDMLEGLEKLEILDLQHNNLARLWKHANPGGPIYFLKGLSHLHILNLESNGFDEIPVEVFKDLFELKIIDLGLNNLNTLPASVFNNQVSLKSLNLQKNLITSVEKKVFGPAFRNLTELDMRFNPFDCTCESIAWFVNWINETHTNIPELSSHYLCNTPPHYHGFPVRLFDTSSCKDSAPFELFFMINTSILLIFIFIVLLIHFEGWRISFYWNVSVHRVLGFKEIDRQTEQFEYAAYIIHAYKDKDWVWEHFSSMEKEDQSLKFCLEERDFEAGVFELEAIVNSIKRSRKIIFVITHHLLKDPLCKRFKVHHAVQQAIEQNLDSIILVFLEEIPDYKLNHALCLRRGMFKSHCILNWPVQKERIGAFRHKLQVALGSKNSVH
structure (smiles),measurement,setting,value
Nc1ccn([C@@H]2O[C@H](COP(=O)(S)O[C@H]3[C@@H](O)[C@H](n4ccc5c(=O)[nH]c(N)nc54)O[C@@H]3COP(=O)(S)O[C@H]3[C@@H](O)[C@H](n4cnc5c(N)ncnc54)O[C@@H]3COP(=O)(S)O[C@H]3[C@@H](O)[C@H](n4cnc5c(N)ncnc54)O[C@@H]3COP(=O)(S)O[C@H]3[C@@H](O)[C@H](n4ccc5c(=O)[nH]c(N)nc54)O[C@@H]3COP(=O)(S)O[C@H]3[C@@H](O)[C@H](n4ccc(=O)[nH]c4=O)O[C@@H]3COP(=O)(S)O[C@H]3[C@@H](O)[C@H](n4ccc(=O)[nH]c4=O)O[C@@H]3COP(=O)(S)O[C@H]3[C@@H](O)[C@H](n4cnc5c(N)ncnc54)O[C@@H]3COP(=O)(S)O[C@H]3[C@@H](O)[C@H](n4cnc5c(N)ncnc54)O[C@@H]3CO)[C@@H](OP(=O)(S)OC[C@H]3O[C@@H](n4ccc(=O)[nH]c4=O)[C@H](O)[C@@H]3OP(=O)(S)OC[C@H]3O[C@@H](n4ccc(=O)[nH]c4=O)[C@H](O)[C@@H]3OP(=O)(S)OCC(O)COP(=O)(S)O[C@H]3[C@@H](O)[C@H](n4ccc(=O)[nH]c4=O)O[C@@H]3COP(=O)(S)O[C@H]3[C@@H](O)[C@H](n4ccc(=O)[nH]c4=O)O[C@@H]3COP(=O)(S)O[C@H]3[C@@H](O)[C@H](n4ccc(N)nc4=O)O[C@@H]3COP(=O)(S)O[C@H]3[C@@H](O)[C@H](n4ccc5c(=O)[nH]c(N)nc54)O[C@@H]3COP(=O)(S)O[C@H]3[C@@H](O)[C@H](n4cnc5c(N)ncnc54)O[C@@H]3COP(=O)(S)O[C@H]3[C@@H](O)[C@H](n4cnc5c(N)ncnc54)O[C@@H]3COP(=O)(S)O[C@H]3[C@@H](O)[C@H](n4ccc5c(=O)[nH]c(N)nc54)O[C@@H]3COP(=O)(S)O[C@H]3[C@@H](O)[C@H](n4ccc(=O)[nH]c4=O)O[C@@H]3COP(=O)(S)O[C@H]3[C@@H](O)[C@H](n4ccc(=O)[nH]c4=O)O[C@@H]3COP(=O)(S)O[C@H]3[C@@H](O)[C@H](n4cnc5c(N)ncnc54)O[C@@H]3COP(=O)(S)O[C@H]3[C@@H](O)[C@H](n4cnc5c(N)ncnc54)O[C@@H]3CO)[C@H]2O)c(=O)n1 (stereo partly specified),remaining at 10 min,[1],83%
same,fold change (FC),[2],1.6
same,Activity,[3],inactive
Nc1ccn([C@@H]2O[C@H](COP(=O)(S)O[C@H]3[C@@H](O)[C@H](n4cnc5c(N)ncnc54)O[C@@H]3CO)[C@@H](OP(=O)(S)OC[C@H]3O[C@@H](n4ccc(=O)[nH]c4=O)[C@H](O)[C@@H]3OP(=O)(S)OC[C@H]3O[C@@H](n4ccc(=O)[nH]c4=O)[C@H](O)[C@@H]3OP(=O)(S)OC[C@H]3O[C@@H](n4ccc5c(=O)[nH]c(N)nc54)[C@H](O)[C@@H]3OP(=O)(S)OC[C@H]3O[C@@H](n4cnc5c(N)ncnc54)[C@H](O)[C@@H]3OP(=O)(S)OC[C@H]3O[C@@H](n4ccc(N)nc4=O)[C@H](O)[C@@H]3OP(=O)(S)OC[C@H]3O[C@@H](n4ccc(=O)[nH]c4=O)[C@H](O)[C@@H]3OP(=O)(S)OC[C@H]3O[C@@H](n4ccc(=O)[nH]c4=O)[C@H](O)[C@@H]3OP(=O)(S)OC[C@H]3O[C@@H](n4ccc5c(=O)[nH]c(N)nc54)[C@H](O)[C@@H]3OP(=O)(S)OC[C@H]3O[C@@H](n4cnc5c(N)ncnc54)[C@H](O)[C@@H]3OP(=O)(S)OCC(O)COP(=O)(S)O[C@H]3[C@@H](O)[C@H](n4cnc5c(N)ncnc54)O[C@@H]3COP(=O)(S)O[C@H]3[C@@H](O)[C@H](n4ccc5c(=O)[nH]c(N)nc54)O[C@@H]3COP(=O)(S)O[C@H]3[C@@H](O)[C@H](n4ccc(=O)[nH]c4=O)O[C@@H]3COP(=O)(S)O[C@H]3[C@@H](O)[C@H](n4ccc(=O)[nH]c4=O)O[C@@H]3COP(=O)(S)O[C@H]3[C@@H](O)[C@H](n4ccc(N)nc4=O)O[C@@H]3COP(=O)(S)O[C@H]3[C@@H](O)[C@H](n4cnc5c(N)ncnc54)O[C@@H]3COP(=O)(S)O[C@H]3[C@@H](O)[C@H](n4ccc5c(=O)[nH]c(N)nc54)O[C@@H]3COP(=O)(S)O[C@H]3[C@@H](O)[C@H](n4ccc(=O)[nH]c4=O)O[C@@H]3COP(=O)(S)O[C@H]3[C@@H](O)[C@H](n4ccc(=O)[nH]c4=O)O[C@@H]3COP(=O)(S)O[C@H]3[C@@H](O)[C@H](n4ccc(N)nc4=O)O[C@@H]3COP(=O)(S)O[C@H]3[C@@H](O)[C@H](n4cnc5c(N)ncnc54)O[C@@H]3CO)[C@H]2O)c(=O)n1 (stereo partly specified),remaining at 10 min,[1],87%
same,fold change (FC),[2],1.4
same,Activity,[3],inactive

# From ChEMBL document CHEMBL1154352, “Toll-like receptor 7 selective synthetic oligoribonucleotide agonists: synthesis and structure-activity relationship studies” (J Med Chem, 2009)
